{"source": "ChEMBL document CHEMBL3853327", "about": "(J Med Chem, 2016)", "key": {"[1]": {"assay": "Tmax in Sprague-Dawley rat plasma at 8 mg/kg administered through oral gavage measured at 5 mins to 24 hrs post dosing by LC/MS analysis", "assay_type": "ADME, organism-based", "conditions": "in vivo", "how_it_was_run": "(§1)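 Male Sprague-Dawley rats, ten randomly split into two groups (n = 5), single gavage dose of 8 or 16 mg·kg−1 in PEG 400/normal saline (70/30, V/V). Jugular sinus blood into heparinized tubes at 5 min to 24 h; plasma separated at 2200g for 8 min, stored −20 °C. Methanol precipitation with internal standard, LC-MS quantitation against plasma standard curves. Parameters reported as mean ± SD.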"}, "[2]": {"tested_on": "Human immunodeficiency virus 1", "assay": "Antiviral activity against HIV1 3B harboring reverse transcriptase F227L/V106A double mutant infected in human MT4 cells assessed as protection against virus induced cytotoxicity after 5 days by MTT assay", "assay_type": "functional, cell-based", "conditions": "Human immunodeficiency virus 1, 3B, MT4, 120 h", "how_it_was_run": "(§2)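 MTT cytopathicity assay in MT-4 cells (6 × 10^5 cells/mL). Compounds serially diluted 5-fold in triplicate wells, run in parallel on infected and mock-infected cells. Virus added at 100−300 CCID50 per well. Viability read spectrophotometrically at 540 and 690 nm after 5 days, using the median OD of three wells. EC50 is the concentration giving 50% protection from viral cytopathogenicity.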"}, "[3]": {"assay": "Cytotoxicity against human mock-infected MT4 cells assessed as reduction in cell viability after 5 days by MTT assay", "assay_type": "toxicity, cell-based", "how_it_was_run": "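Mock-infected MT-4 cells (6 × 10^5 cells/mL at seeding) with serial 5-fold compound dilutions in triplicate wells. Viability read by MTT after 5 days, absorbance at 540 and 690 nm, median OD of three wells. CC50 is the concentration reducing OD540 of mock-infected cells by 50%.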"}, "[4]": {"assay": "AUMC (0 to t) in Sprague-Dawley rat plasma at 16 mg/kg administered through oral gavage measured at 5 mins to 24 hrs post dosing by LC/MS analysis", "assay_type": "ADME, organism-based", "conditions": "in vivo", "how_it_was_run": "as §1"}, "[5]": {"assay": "Inhibition of recombinant wild type HIV1 reverse transcriptase using DIG-dUTP/biotin-dUTP/dTTP assessed as suppression of biotin-dUTP incorporation after 1 hr by ELISA", "set-up": "species or system Human immunodeficiency virus 1", "how_it_was_run": "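Recombinant WT HIV-1 RT in a Roche colorimetric kit: template plus DIG-dUTP, biotin-dUTP and dTTP, ±inhibitor, 1 h at 37 °C. Product captured on streptavidin plate 1 h at 37 °C, anti-DIG-POD 1 h at 37 °C, ABTS developed at 25 °C, read at OD405. IC50 is the concentration inhibiting biotin-dUTP incorporation by 50%.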"}, "[6]": {"tested_on": "Human immunodeficiency virus 1", "assay": "Potency index, ratio of ETV EC50 to compound EC50 for wild type HIV1 3B harboring reverse transcriptase infected in human MT4 cells", "assay_type": "functional"}, "[7]": {"tested_on": "Human immunodeficiency virus 1", "assay": "Antiviral activity against HIV1 3B harboring reverse transcriptase E138K mutant infected in human MT4 cells assessed as protection against virus induced cytotoxicity after 5 days by MTT assay", "assay_type": "functional, cell-based", "conditions": "Human immunodeficiency virus 1, 3B, MT4, 120 h", "how_it_was_run": "as §2"}}, "data": [{"smiles": "Cc1cc(C#N)cc(C)c1Oc1nc(NC2CCN(Cc3ccc(S(N)(=O)=O)cc3)CC2)nc2ccsc12", "values": [{"measurement": "Tmax", "setting": "[1]", "value": 1, "unit": "h"}, {"measurement": "EC50", "setting": "[2]", "value": 4.2, "unit": "nM"}, {"measurement": "CC50 at 120 h", "setting": "[3]", "value": "> 228000", "unit": "nM"}, {"measurement": "AUMCt", "setting": "[4]", "value": 5458.8, "unit": "ug/L.hr"}, {"measurement": "IC50", "setting": "[5]", "value": 300, "unit": "nM"}, {"measurement": "Ratio EC50", "setting": "[6]", "value": 3}, {"measurement": "EC50", "setting": "[7]", "value": 2.9, "unit": "nM"}]}]}
